Assay results reported in article PMC5538152 (Pharmacognosy Magazine, 2017).

Tests used:
HT29 cells [1] = test: Cell morphology by phase contrast microscopy; assay type: cell-based, human; settings: 8, 14, 28 μM; dose- and time-dependent
HT29 cells [2] = test: Cell cycle analysis; assay type: cell-based, human; settings: 72 h; for Percentage of cells in G2-M phase (Dip G2): untreated 7.70%; for Percentage of cells in G0-G1 phase (Dip G1): untreated 65.54%
[3] = test system: DLD-1 colon carcinoma cell line; settings: read-out: IC50 against DLD-1; cited from earlier work
caspase 8 in HT29 cells = test: Active caspase 8 by flow cytometry; assay type: cell-based, human; settings: 72 h of treatment
How it was run: (§1)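 HT29 cells were seeded at 1 × 10^5 cells/ml overnight, then exposed to test compound at 8, 14 or 28 μM for 72 h (37°C, 5% CO2), with untreated cells in 0.5% DMSO as control. Harvested, PBS-washed cells were labelled 45 min at 37°C with FITC-IETD-FMK (caspase 8) or FITC-LEHD-FMK (caspase 9), then washed and read by flow cytometry in FL1. Means ± SD, ≥3 independent experiments.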

[4] = test system: HeLa cervical carcinoma cell line; settings: read-out: IC50 against HeLa; cited from earlier work
[5] = test system: CCD-18Co normal human colon fibroblast cell line; test: In vitro cytotoxicity assay; assay type: cell-based; settings: 72 h
HT29 cells [6] = test: Nuclear morphology by Hoechst 33342/propidium iodide staining; assay type: cell-based, human; settings: 8 μM, 48 h
How it was run: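 Overnight cultures (1 × 10^5 cells/ml) were given test compound at 8, 14 or 28 μM or 0.5% DMSO for 48 h at 37°C, 5% CO2. Cells were harvested, washed in cold PBS and incubated with Hoechst 33342 (10 μg/ml) for 7 min at 37°C. PI (2.5 μg/ml) was then added for 15 min in the dark at room temperature. Cells were dried on slides and nuclei examined by fluorescence microscopy at ×630.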

caspase 9 in HT29 cells = test: Active caspase 9 by flow cytometry; assay type: cell-based, human; settings: 72 h of treatment
How it was run: as §1

caspase 8 and caspase 9 = settings: cited from earlier work

C=CC(C)(C)c1cc2cc3c(cc2oc1=O)OC(C(C)(C)OC(C)=O)C3 (stereo not shown) [Rutamarin (8), rutamarin]
Cellular morphological changes (HT29 cells [1]): apoptotic bodies, cell shrinkage, detachment, and rounding were observed | Percentage of cells in G2-M phase (Dip G2) (HT29 cells [2]; 8 μM): 12.05% | Percentage of cells in G0-G1 phase (Dip G1) (HT29 cells [2]; 8 μM): 75.26% | Percentage of cells in G2-M phase (Dip G2) (HT29 cells [2]; 14 μM): 12.60% | Percentage of cells in G0-G1 phase (Dip G1) (HT29 cells [2]; 14 μM): 76.20% | Percentage of cells in G2-M phase (Dip G2) (HT29 cells [2]; 28 μM): 15.24% | Percentage of cells in G0-G1 phase (Dip G1) (HT29 cells [2]; 28 μM): 76.58% | IC50 [3]: 37.5 µM | Caspase 8 activation relative to untreated cells (caspase 8 in HT29 cells): 15 fold | IC50 [4]: 50.7 µM | Toxicity to normal colon cells (words) ([5]; listed as Rutamarin): not toxic to CCD-18Co cells | Toxicity to normal colon cells (words) ([5]; listed as rutamarin): exerted no damage against the normal cells | IC50 ([5]; Homo sapiens, CCD-18Co, read-out: IC50 (μM), CCD-18Co, 72 h of incubation, SRB): ≥ 100 µM | Nuclear morphology (HT29 cells [6]): chromatin condensation | Caspase 9 activation relative to untreated cells (caspase 9 in HT29 cells): 4 fold

CCCC(=O)c1c(O)c(C/C=C(\C)CCC=C(C)C)c(O)c2c([C@@H](O)CC)cc(=O)oc12 [kayeassamin A]
Caspase activation (caspase 8 and caspase 9): activate caspase 8 more than caspase 9
